How the values were obtained:
[1] = molecular target: Carbonic anhydrase 2 (Homo sapiens) (UniProt P00918); assay: […] of human Carbonic anhydrase II, using histamine as standard
Summary of the method: (§1)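 Esterase assay: initial rates of 4-nitrophenyl acetate hydrolysis read at 400 nm, pH 7.40, 25 °C, substrate 2×10^-2 to 1×10^-6 M. Enzymes were recombinant human CA I (25 nM) and CA II (7 nM) expressed in E. coli BL21(DE3), and CA IV (33 nM) isolated from bovine lung microsomes. Activator and enzyme were preincubated 15 min at room temperature. Non-enzymatic hydrolysis was subtracted. KA is the mean of at least three determinations.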

[2] = molecular target: Carbonic anhydrase 1 (Homo sapiens) (UniProt P00915); assay: Activation of human Carbonic anhydrase I, using histamine as standard
Carbonic anhydrase 1 (Homo sapiens), sequence (P00915 2-261 limits assumed): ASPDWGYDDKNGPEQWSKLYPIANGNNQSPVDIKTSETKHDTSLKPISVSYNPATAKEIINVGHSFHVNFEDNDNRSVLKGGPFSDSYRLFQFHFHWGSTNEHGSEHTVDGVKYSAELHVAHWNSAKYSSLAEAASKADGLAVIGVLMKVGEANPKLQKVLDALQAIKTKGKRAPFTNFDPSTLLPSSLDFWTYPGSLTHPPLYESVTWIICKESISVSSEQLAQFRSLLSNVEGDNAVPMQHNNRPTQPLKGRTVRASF

[3] = molecular target: T1, Carbonic anhydrase 4 (Bos taurus) (UniProt Q95323); assay: Bovine Carbonic anhydrase IV activity using histamine as standard; summary of the method: as §1
T1 sequence (whole entry): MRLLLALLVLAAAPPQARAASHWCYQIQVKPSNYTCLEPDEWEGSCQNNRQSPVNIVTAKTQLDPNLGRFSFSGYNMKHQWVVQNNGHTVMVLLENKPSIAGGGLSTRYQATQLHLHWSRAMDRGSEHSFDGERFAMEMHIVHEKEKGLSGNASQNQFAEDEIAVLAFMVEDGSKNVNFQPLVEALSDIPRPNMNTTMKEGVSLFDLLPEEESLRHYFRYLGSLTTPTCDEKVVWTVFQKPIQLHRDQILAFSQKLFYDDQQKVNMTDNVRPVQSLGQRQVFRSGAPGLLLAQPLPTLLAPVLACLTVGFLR

Homo sapiens [4] = species: Homo sapiens; assay: Ex vivo carbonic anhydrase activation was measured after 30 min of incubation of lysed human erythrocyte; format: functional; set-up: concentration or dose not given beside the values
Summary of the method: (§2)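 Washed fresh human erythrocytes (Tris pH 7.40, 5 mM) were lysed in distilled water, then the supernatant was incubated with 5 μM activator at 37 °C for 30 or 60 min. CA activity (hCA I + hCA II) was read by esterase assay with 4-nitrophenyl acetate. Activity without activator was set as 100%; values are mean of n = 3.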

Homo sapiens [5] = species: Homo sapiens; assay: Ex vivo carbonic anhydrase activation was measured after 60 min of incubation of lysed human erythrocyte; format: functional; set-up: concentration or dose not given beside the values; summary of the method: as §2

Compound	KA [1] [µM]	KA [2] [µM]	KA [3] [µM]	CA activity (Homo sapiens [4]) [%]	CA activity (Homo sapiens [5]) [%]
Cc1cc(C)[n+](-c2ncc[nH]2)c(-c2ccccc2)c1	59	0.36	0.975	–	–
CCCCc1cc(-c2ccccc2)cc(CCCC)[n+]1-c1ncc[nH]1	86	0.651	1.89	–	–
Cc1cc(C(C)C)[n+](-c2ncc[nH]2)c(C(C)C)c1	0.13	0.024	0.008	–	–
Cc1cc(C)[n+](-c2cc[nH]n2)c(C)c1C	0.457	0.049	0.038	–	–
CCCCc1cc(-c2ccccc2)cc(CCCC)[n+]1-c1nn[n-]n1	145	1.8	6.8	–	–
CCc1cc(-c2ccccc2)cc(CC)[n+]1-c1nn[n-]n1	1.23	0.064	0.055	–	–
Cc1cc(C(C)C)[n+](-c2cc[nH]n2)c(C(C)C)c1	0.264	0.038	0.016	–	–
NCCc1c[nH]cn1 [HISTAMINE]	125	2.1	41	121	130
Cc1c2cc(c(C)[n+]1-c1cc[nH]n1)CCCCCCCCC2	0.412	0.037	0.033	–	–
Cc1cc(C)[n+](-c2cc[nH]n2)c(C)c1	0.48	0.052	0.045	–	–
Cc1cc(C)[n+](-c2ncc[nH]2)c(C)c1	0.347	0.036	0.021	–	–
Cc1cc(-c2ccccc2)cc(C)[n+]1-c1ncc[nH]1.[O-][Cl+3]([O-])([O-])[O-]	0.153	0.021	0.013	192	233
CCc1cc(-c2ccccc2)cc(CC)[n+]1-c1ncc[nH]1	0.144	0.018	0.009	–	–
CC(C)c1cc(-c2ccccc2)cc(C(C)C)[n+]1-c1ncc[nH]1.[O-][Cl+3]([O-])([O-])[O-]	0.095	0.012	0.006	256	298
CC(C)c1cc(-c2ccccc2)cc(C(C)C)[n+]1-c1nn[n-]n1	1.15	0.05	0.012	173	212
Cc1c2cc(c(C)[n+]1C1=NCC=N1)CCCCCCCCC2	0.305	0.022	0.02	–	–
CCCc1cc(-c2ccccc2)cc(CCC)[n+]1-c1nn[n-]n1	136	2.12	1.55	–	–
Cc1cc(-c2ccccc2)cc(C)[n+]1-c1nn[n-]n1	1.39	0.076	0.063	–	–

Further lines, with some results ahead:

KA [1] [µM]	KA [2] [µM]	KA [3] [µM]	Compound	CA activity (Homo sapiens [4]) [%]	CA activity (Homo sapiens [5]) [%]
48	0.247	0.62	CCCc1cc(-c2ccccc2)cc(CCC)[n+]1-c1ncc[nH]1	–	–
140	3.05	12.5	CCc1cc(-c2ccccc2)cc(-c2ccccc2)[n+]1-c1nn[n-]n1	–	–
62	0.303	1.24	Cc1cc(-c2ccccc2)cc(-c2ccccc2)[n+]1-c1ncc[nH]1	–	–
> 150	32	> 50	c1ccc(-c2cc(-c3ccccc3)[n+](-c3cc[nH]n3)c(-c3ccccc3)c2)cc1	–	–
135	2.78	8.23	CCCc1cc(-c2ccccc2)cc(-c2ccccc2)[n+]1-c1cc[nH]n1	–	–
0.155	0.021	0.008	CC(C)c1cc(-c2ccccc2)cc(C(C)C)[n+]1-c1cc[nH]n1.[O-][Cl+3]([O-])([O-])[O-]	189	234
134	2.87	10.1	CC(C)c1cc(-c2ccccc2)cc(-c2ccccc2)[n+]1-c1nn[n-]n1	–	–
130	1.9	5.76	CCCc1cc(-c2ccccc2)cc(-c2ccccc2)[n+]1-c1ncc[nH]1	–	–
84	1.05	2.56	CCc1cc(-c2ccccc2)cc(-c2ccccc2)[n+]1-c1ncc[nH]1	–	–
130	2.4	9.55	CCCCc1cc(-c2ccccc2)cc(-c2ccccc2)[n+]1-c1ncc[nH]1	–	–
> 150	4.21	15.5	CCCc1cc(-c2ccccc2)cc(-c2ccccc2)[n+]1-c1nn[n-]n1	–	–
> 150	15	> 50	c1ccc(-c2cc(-c3ccccc3)[n+](-c3ncc[nH]3)c(-c3ccccc3)c2)cc1	–	–
75	1.35	1.2	CCCc1cc(-c2ccccc2)cc(CCC)[n+]1-c1cc[nH]n1	–	–
108	1.1	5.24	Cc1cc(-c2ccccc2)cc(-c2ccccc2)[n+]1-c1nn[n-]n1	–	–
> 150	10.5	> 50	CCCCc1cc(-c2ccccc2)cc(-c2ccccc2)[n+]1-c1nn[n-]n1	–	–
> 150	5.64	> 50	CCCCc1cc(-c2ccccc2)cc(-c2ccccc2)[n+]1-c1cc[nH]n1	–	–
140	1.76	2.59	CCCCc1cc(-c2ccccc2)cc(CCCC)[n+]1-c1cc[nH]n1	–	–
0.359	0.035	0.017	Cc1cc(-c2ccccc2)cc(C)[n+]1-c1cc[nH]n1	–	–
83	0.875	1.68	Cc1cc(C)[n+](-c2cc[nH]n2)c(-c2ccccc2)c1	–	–
> 150	41	> 50	c1ccc(-c2cc(-c3ccccc3)[n+](-c3nn[n-]n3)c(-c3ccccc3)c2)cc1	–	–
0.306	0.027	0.015	CCc1cc(-c2ccccc2)cc(CC)[n+]1-c1cc[nH]n1	–	–
96	0.64	1.85	Cc1cc(-c2ccccc2)cc(-c2ccccc2)[n+]1-c1cc[nH]n1	–	–
107	1.54	3.14	CC(C)c1cc(-c2ccccc2)cc(-c2ccccc2)[n+]1-c1ncc[nH]1	–	–
118	2.34	3.41	CCc1cc(-c2ccccc2)cc(-c2ccccc2)[n+]1-c1cc[nH]n1	–	–
130	2.5	5.29	CC(C)c1cc(-c2ccccc2)cc(-c2ccccc2)[n+]1-c1cc[nH]n1	–	–

Source: ChEMBL document CHEMBL1135812, “Carbonic anhydrase activators: design of high affinity isozymes I, II, and IV activators, incorporating tri-/tetrasubstituted-pyridinium-azole moieties” (2002)
